# Screens (PubChem BioAssay)
# Shown are actives, neighbours in structure and some others; about 0.6% of the full set was active somewhere.
# GSK3A inh – blocks human GSK-3 alpha kinase; inhibition, % at 10 µM; ADP-Glo luminescence, 60 min; actives 0.1% (n = 320,000);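 active means more than half of replicates show inhibition above 20%; inconclusive means some but at most half of replicates above 20% inhibition; inactive means no replicate shows inhibition above 20%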;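 further: GST-tagged GSK-3 alpha with peptide substrate and 25 µM ATP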
# PolyA inhibitor – blocks polyadenylation in yeast reporter cells | actives 0.02% (n = 300,000) | activity score, % at 12 µM | AID 1875 | S. cerevisiae SKY197-pL101 polyadenylation reporter, beta-gal luminescence; efflux-impaired pdr1/pdr3 knockout yeast; score 100 = 6 SD above DMSO;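 active means lowest replicate activity score at least 50, where 100 means six control SD above control mean; inconclusive means lowest score under 50 but half or more replicates reach 50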;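 further: yeast exposed to compound for 9 h at 30 °C; higher score means more reporter readthrough which indicates perturbed polyadenylation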
# GSK3B inh – human GSK3beta kinase inhibition; P49841; GST-GSK3beta kinase, ADP-Glo luminescence, 60 min; stronger effect = lower value; activity score (negative = inhibition), % at 10 µM; actives 0.038% (n = 300,000); AID 2097;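 active means more than half of replicate wells score below -50%, meaning over 50% inhibition versus plate controls; inconclusive means some replicates but at most half score below -50%; inactive means no replicate scores below -50%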
# Target sequence (P49841 whole entry, looked up): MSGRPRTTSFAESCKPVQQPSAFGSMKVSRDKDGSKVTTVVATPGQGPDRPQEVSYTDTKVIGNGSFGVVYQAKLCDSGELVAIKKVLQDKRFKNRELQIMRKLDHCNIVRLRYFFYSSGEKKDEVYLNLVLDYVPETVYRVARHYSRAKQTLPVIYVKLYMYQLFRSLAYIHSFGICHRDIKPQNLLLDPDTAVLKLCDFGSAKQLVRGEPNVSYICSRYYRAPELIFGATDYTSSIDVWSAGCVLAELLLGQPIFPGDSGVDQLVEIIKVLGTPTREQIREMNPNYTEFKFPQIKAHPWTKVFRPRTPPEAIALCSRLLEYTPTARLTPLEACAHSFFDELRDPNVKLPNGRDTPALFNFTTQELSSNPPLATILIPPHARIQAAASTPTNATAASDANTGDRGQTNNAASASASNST
#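 Assay system: GST-tagged human GSK3beta kinase, cell-free; Input: 1.6 ng GSK3beta; Medium: Tris/MgCl2 kinase buffer; Timing: 60 min enzyme reaction, room temperature; Signal: ADP-Glo luminescence quantifying ADP generated by kinase; Evaluation: score relative to plate controls; Benchmarks: DMSO neutral wells and GW8510 at 20 µM as positive.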
# STK33 inh – inhibitors of human STK33 kinase | Q9BYT3 | purified STK33, MBP phosphorylation, ADP-Glo luminescence | inhibition, % at 10 µM | actives 0.073% (n = 320,000) | AID 2661;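 active means inhibition at or above 25%, using the most active replicate where run in duplicate; inactive means inhibition below 25%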
# Efflux pump inh – antifungal efflux pump inhibition, Nile Red retention. S. cerevisiae Candida pump triplex. inhibition, % at 10 µM. actives 0.44% (n = 330,000). AID 485275;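 active means plate passing quality check with inhibition over a set limit, or well fluorescence over plate mean plus 4 SD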;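 further: Nile Red retained in pooled yeast measured as flow cytometry median fluorescence; higher means more Nile Red kept so more efflux inhibition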
# Yeast cmpd fluor – flagged as fluorescent in efflux inhibitor counter-screen; shares compounds with Efflux pump inh; S. cerevisiae AD/pABC3, compound fluorescence, flow cytometry; fluorescence ratio to DMSO, % at 10 µM; actives 4% (n = 1,700); AID 588517;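 active means fluorescence ratio to DMSO above its plate's cutoff, the plate mean ratio plus 5 SD, cut at about 210% in these data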;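 further: unstained yeast with no Nile Red so the signal is compound autofluorescence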
# Mdr1 pump inh – Candida Mdr1 efflux pump inhibition; S. cerevisiae AD/CaMDR1, Nile Red efflux, flow cytometry; inhibition, % at 10 µM; shares compounds with Efflux pump inh; actives 1% (n = 1,700); in the data active means inhibition above about 26%;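 further: higher means more Nile Red retained so more efflux inhibition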
# CaCdr2 efflux inh – Candida Cdr2 efflux pump inhibition. actives 4% (n = 1,700). Nile Red retention ratio vs DMSO, % at 10 µM. AID 588520. shares compounds with Efflux pump inh. S. cerevisiae AD/CaCDR2, Nile Red retention, flow cytometry; in the data active means Nile Red retention ratio vs DMSO above about 190%;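 further: higher ratio means more blocking of Cdr2 efflux of the dye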
# Cdr1 pump inh – blocks the Candida albicans Cdr1 efflux pump in yeast. shares compounds with Efflux pump inh. S. cerevisiae AD/CaCDR1, Nile Red efflux, flow cytometry. inhibition, % at 10 µM. actives 1% (n = 1,700). AID 588522;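 active means inhibition above the screen-wide mean plus twice its standard deviation, cut at about 32% in these data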
# A number is an active result; - = inactive; ? = inconclusive; . = no result given; + = active, no number.
SMILES,GSK3A inh,PolyA inhibitor,GSK3B inh,STK33 inh,Efflux pump inh,Yeast cmpd fluor,Mdr1 pump inh,CaCdr2 efflux inh,Cdr1 pump inh
Cc1ccc(-n2nc3c(=O)n(CC(=O)NCCc4cccs4)nc(C)c3c2C)cc1,-,-,-,-,-,-,-,-,-
CCCCCCCCCC(=O)N/N=C(\C)c1cccnc1,-,-,-,-,1.6,-,-,-,-
Clc1nc(Nc2ccccc2)nc(Nc2ccccc2)n1,-,-,-,-,11,-,-,-,-
O=C(CCCc1ccccc1)Nc1cccc([N+](=O)[O-])c1,-,-,-,-,0.8,-,-,-,-
N#Cc1cnc(SCC(=O)Nc2ccccc2C(F)(F)F)nc1N,-,-,-,-,-,.,.,.,.
COc1ccc2cc(CN(CC3CCCO3)S(=O)(=O)c3ccc(C(C)=O)cc3)c(=O)[nH]c2c1 (stereo not drawn),-,-,-,-,0.3,-,-,-,91.6
Nn1c(SCC(=O)N2CCOCC2)nnc1C1CC1,-,-,-,-,-,.,.,.,.
O=C(Cc1cccs1)N1CCN=C1SCc1ccccc1F,-,-,-,-,-,.,.,.,.
Cc1ccc(C(=O)N[C@H](C(=O)NC2CCCCCCC2)C(C)C)cc1,-,.,.,-,-,.,.,.,.
O=c1[nH]c(C2CCN(S(=O)(=O)c3ccc4c(c3)OCCO4)CC2)nc2c1nnn2Cc1ccc(F)cc1,-,-,-,-,-,-,-,-,-
O=C(Nc1cc(F)cc(F)c1)c1ccc(NCCc2ccccc2)c([N+](=O)[O-])c1,-,-,-,-,13,-,-,-,-
O=S(=O)(c1cccc2nonc12)N1CCCCC1,-,-,-,-,-,.,.,.,.
NC1=NC[C@@H](Cc2ccc(O)cc2)N1CCc1cccc(F)c1,-,?,-,-,-,-,-,-,-
CCOc1ccc(NC(=O)N2CCC(n3c(=O)[nH]c4ccccc43)CC2)cc1,-,-,-,-,0.8,-,-,-,-
O=C(NCCc1nc2ccccc2[nH]1)c1ccc(Br)o1,-,?,.,-,-,.,.,.,.
O=C(Nc1ccccc1Cl)c1cc(S(=O)(=O)N2CCCCC2)ccc1N1CCOCC1,-,-,-,-,1.2,-,-,-,-
CCOC(=O)CNC(=O)CSc1ccc2nnc(-c3ccc(F)cc3)n2n1,-,-,-,-,-,.,.,.,.
COc1ccc(C(CCNCc2ccc(F)cc2)c2ccc(F)cc2)cc1 (stereo not drawn),-,-,-,-,-,.,.,.,.
Cc1c(N=C2N=C(NC(=O)Nc3ccc(Cl)cc3)c3ccccc32)c(=O)n(-c2ccccc2)n1C,-,-,-,-,-,.,.,.,.
O=C(NC1CCCCCCC1)NC1CCCCC1,-,-,-,-,1.0,-,-,-,-
COc1ccc(NC(=O)c2cc(-c3ccc(C)cc3)on2)cc1OC,-,-,-,-,-,.,.,.,.
O=C(COC(=O)c1c(Cl)cccc1Cl)NCC1CCCO1 (stereo not drawn),-,-,-,-,9.0,-,-,-,-
Cc1[nH]nc2c1C(c1ccc(N(C)C)cc1)C1=C(CC(C)(C)CC1=O)N2 (stereo not drawn),-,-,-,-,-,.,.,.,.
Cc1ccccc1Nc1nnc(-c2ccc(C(=O)NCCO)cc2)c2ccccc12,-,-,-,-,1.0,-,-,-,-
Cc1ccc(N(C(C)C(=O)Nc2ccccc2C(=O)N2CCOCC2)S(C)(=O)=O)cc1C (stereo not drawn),-,-,-,-,-,.,.,.,.
SMILES,GSK3A inh,PolyA inhibitor,GSK3B inh,STK33 inh,Efflux pump inh,Yeast cmpd fluor,Mdr1 pump inh,CaCdr2 efflux inh,Cdr1 pump inh
CCOc1ccc(C(=O)Nc2cccc(C(=O)O)c2)cc1Cl,-,-,-,-,-,.,.,.,.
COc1ccc2c(-c3ccc(OCCN4CCOCC4)cc3)c(-c3ccccc3OC)sc2c1,.,.,.,.,-,-,-,-,-
Cc1ccc(-n2nc3c(c2NC(=O)c2ccccc2)CS(=O)(=O)C3)cc1C,-,-,-,-,-,.,.,.,.
O=C(COC(=O)c1ccc(Cl)nc1)Nc1c(Cl)cccc1C(F)(F)F,-,-,-,-,0.5,-,-,-,-
Cc1ccc(NC(=O)COC(=O)c2cc(Cl)ccc2Cl)c(Br)c1,-,-,-,26,1.3,-,-,-,-
CC(=O)Nc1ccc(-c2cn3cc(C)ccc3n2)cc1,-,-,-,-,6.5,-,-,-,-
CCOc1cc(C(=O)Nc2ccc(S(=O)(=O)N3CCCCC3)cc2)ccc1OCC(=O)N1CCOCC1,-,-,-,-,-,.,.,.,.
O=C(Cn1cncn1)NCc1ccccc1Br,-,-,-,-,-,.,.,.,.
CCCSc1cc(N2CCN(C)CC2)nc(-c2ccc(OC)cc2)n1,.,-,-,-,-,-,-,-,-
CC(OC(=O)c1ccc(S(=O)(=O)N(C)C)cc1)C(=O)Nc1ccc(Cl)cn1 (stereo not drawn),-,-,-,-,-,.,.,.,.
C[C@H]1O[C@@H](O[C@H]2CC[C@@]3(C)C(CC[C@]4(C)C3C=CC3=C5CC(C)(C)CC[C@]5(CO)[C@H](O)C[C@]34C)[C@]2(C)CO)[C@H](O)[C@@H](O[C@@H]2O[C@H](CO)[C@@H](O)[C@H](O)[C@H]2O)[C@H]1O (stereo partly drawn),-,.,.,-,1.7,-,-,-,-
CN1CCC(NC(=O)NC2CCCCC2)CC1,-,-,-,-,-,.,.,.,.
O=c1[nH]c(C2CCN(S(=O)(=O)c3ccccc3)CC2)nc2c1nnn2Cc1ccc2c(c1)OCCO2,-,-,-,-,-,.,.,.,.
COc1cc(OC)c(-c2noc(C(=O)OC(C)(C)C)c2C(=O)OC(C)(C)C)c(OC)c1,-,-,-,-,1.2,-,-,-,-
CCOC(=O)C(NC(=O)c1ccc(F)cc1)(Nc1nnc(C)s1)C(F)(F)F (stereo not drawn),-,-,-,-,-,.,.,.,.
COc1cc(/C=C2\SC(=S)N(CC(=O)NC3=NCCS3)C2=O)cc(OC)c1OC,-,-,-,-,-,.,.,.,.
Cn1ncc(C(=O)N=S(C)(=O)c2ccccc2)c1[N+](=O)[O-] (stereo not drawn),-,-,-,-,-,.,.,.,.
COc1ccccc1NC(=S)N1CCc2cc(OC)c(OC)cc2C1,-,-,-,-,-,.,.,.,.
O=C(NCCSc1ccc(Br)cc1)c1ccccc1,-,-,-,-,-,.,.,.,.
Cc1cccc(C(=O)NCC(=O)N2CCOCC2)c1,-,-,-,-,-,.,.,.,.
